Results filed as inconclusive are left out. Active and inactive are the calls of the source.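 Rule for the calls: active = dose curve converging in at least two of three replicates, whether well supported or a less certain trend; inactive = fewer than two replicates with a converged curve.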
What follows are compounds tested against Solute carrier family 12 member 5 (Homo sapiens) (UniProt Q9H2X9) (assay: concentration-response of KCC2 transport modulators – cell-based, HEK293 KCC2, FluoZin-2 fluorescence, dose response (AID 1736)). Conditions: HEK293-KCC2 thallium flux.
Solute carrier family 12 member 5 (Homo sapiens), sequence (Q9H2X9 whole entry, looked up): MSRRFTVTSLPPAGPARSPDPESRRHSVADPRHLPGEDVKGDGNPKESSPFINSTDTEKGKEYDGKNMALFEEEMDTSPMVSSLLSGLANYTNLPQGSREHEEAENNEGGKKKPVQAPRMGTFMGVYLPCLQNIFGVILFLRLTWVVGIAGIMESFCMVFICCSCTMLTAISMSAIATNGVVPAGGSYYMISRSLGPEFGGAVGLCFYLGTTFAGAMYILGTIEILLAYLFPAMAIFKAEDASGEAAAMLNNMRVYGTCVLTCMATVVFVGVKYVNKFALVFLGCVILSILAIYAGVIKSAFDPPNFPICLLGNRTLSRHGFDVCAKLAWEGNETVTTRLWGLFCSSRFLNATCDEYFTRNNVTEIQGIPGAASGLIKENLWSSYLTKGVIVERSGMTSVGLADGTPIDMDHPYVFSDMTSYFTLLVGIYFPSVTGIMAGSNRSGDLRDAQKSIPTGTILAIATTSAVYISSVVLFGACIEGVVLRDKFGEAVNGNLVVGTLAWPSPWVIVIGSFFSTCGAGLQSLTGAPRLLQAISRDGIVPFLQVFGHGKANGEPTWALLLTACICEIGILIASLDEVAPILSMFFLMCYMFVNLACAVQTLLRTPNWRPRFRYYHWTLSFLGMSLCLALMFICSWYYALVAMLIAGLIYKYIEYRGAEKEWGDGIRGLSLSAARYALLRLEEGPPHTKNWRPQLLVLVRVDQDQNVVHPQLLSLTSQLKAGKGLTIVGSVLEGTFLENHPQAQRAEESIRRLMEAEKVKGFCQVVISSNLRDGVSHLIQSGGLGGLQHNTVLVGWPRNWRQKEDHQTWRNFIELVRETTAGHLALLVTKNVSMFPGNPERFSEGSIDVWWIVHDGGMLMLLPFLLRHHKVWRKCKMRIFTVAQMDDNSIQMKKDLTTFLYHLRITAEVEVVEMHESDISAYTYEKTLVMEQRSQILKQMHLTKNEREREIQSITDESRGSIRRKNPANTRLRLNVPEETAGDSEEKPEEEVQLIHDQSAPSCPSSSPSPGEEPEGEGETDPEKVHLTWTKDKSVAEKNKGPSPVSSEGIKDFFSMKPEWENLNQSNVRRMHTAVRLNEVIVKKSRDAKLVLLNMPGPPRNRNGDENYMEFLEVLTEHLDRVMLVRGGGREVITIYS
How it was run: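 System: KCC2-expressing HEK cells; medium: HEPES-buffered HBSS plus 0.2 mM ouabain; reagent: thallium stimulus; compound: 11-point threefold dilution series, top dose 30 µM; measured by: FluoZin-2 AM fluorescence (0.5 µM dye), 480/540 nm, 1 Hz imaging; read-out: EC50 from normalized 10–20 s fluorescence slope; replication: triplicate wells, each replicate curve fitted separately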

| Structure (SMILES) | EC50 |
| --- | --- |
| Cc1ccc(/C=C2\SC(=S)N(/N=C/c3cc([N+](=O)[O-])ccc3O)C2=O)o1 | inactive |
| Cc1cccc(NC(=S)N=Nc2c(O)n(CN3CCOCC3)c3ccccc23)c1C | inactive |
| O=C(Nn1c(O)c(C=C2N=c3ccccc3=N2)sc1=S)c1ccccc1 | inactive |
| O=C(Nn1c(O)c(C=C2N=c3ccccc3=N2)sc1=S)c1ccccc1Cl | 117 nM |
| COc1ccccc1NC(=S)N=Nc1c(O)[nH]c2ccc(Br)cc12 | 508 nM |
| C/C(=N\NC(=O)c1ccc(Br)cc1)C1C(=O)c2ccccc2C1=O | inactive |
| N#CC1=C(N)NC(SCc2ccccc2)=C(C#N)C12CCCCC2 | inactive |
| O=C1C2Sc3[nH]c(=O)sc3C(c3ccccc3)C2C(=O)N1c1ccccc1 (centres undefined) | 67.7 nM |
| NC(=S)N=Nc1c(O)n(Cc2ccccc2)c2ccccc12 | 427 nM |
